The record followed here is ChEMBL document CHEMBL1158339, “Synthesis and anti-microbial screening of some Schiff bases of 3-amino-6,8-dibromo-2-phenylquinazolin-4(3H)-ones” (2009).

Assay [1] has as its system Aspergillus niger. The experiment in a line: Antifungal activity against Aspergillus niger ATCC 9029 at 100 ug/disk after 48 hrs by paper disk diffusion technique. Format: functional. Particulars: ATCC 9029, 48 h, read-out: IZ. An outline of the steps:
(§1)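 Paper disc diffusion: autoclaved medium at 40–50 °C was seeded at 1 ml/100 ml with a suspension of about 10⁵ cfu/ml matched to McFarland standard and poured 3–4 mm deep. Discs impregnated with compound in dimethylformamide were placed on the set medium. There was 1 h pre-incubation at room temperature, then 48 h at 37 °C. Ketoconazole disc served as reference.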
(In general: Agar diffusion results depend on both activity and mobility in agar.)

Assay [2] deals with Aspergillus fumigatus. The assay can be described thus: Antifungal activity against Aspergillus fumigatus ATCC 46645 at 100 ug/disk after 48 hrs by paper disk diffusion technique. Format: functional. Particulars: ATCC 46645, 48 h, read-out: IZ. An outline of the steps:
as §1

The test system of assay [3] is Aspergillus niger. The experiment in a line: Antifungal activity against Aspergillus niger ATCC 9029 after 48 hrs by agar streak dilution method. The conditions noted are these: ATCC 9029, 48 h. Format: functional. In a few lines: (§2)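 Fungal agar streak dilution. Stock […] in dimethyl formamide. Graded quantities go into molten sterile Sabouraud dextrose agar, poured at 40–50 °C to 3–4 mm depth and left to solidify. Plates are inoculated with about 10⁵ cfu/ml suspension and incubated 48 h at 37 °C. MIC is the lowest concentration with no visible growth.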

The test system of assay [4] is Aspergillus fumigatus. The assay can be described thus: Antifungal activity against Aspergillus fumigatus ATCC 46645 after 48 hrs by agar streak dilution method. Format: functional. The conditions noted are these: ATCC 46645, 48 h. In a few lines: as §2
In assay [5] the test system is Micrococcus luteus. The experiment in a line: Antibacterial activity against Micrococcus luteus ATCC 4698 at 100 ug/disk after 24 hrs by paper disk diffusion technique. Format: functional. The conditions noted are these: NCTC 2665, 24 h, read-out: IZ.
Assay [6] concerns Bacillus cereus. The experiment in a line: Antibacterial activity against Bacillus cereus ATCC 11778 at 100 ug/disk after 24 hrs by paper disk diffusion technique. Format: functional. The conditions noted are these: ATCC 11778, 24 h, read-out: IZ.
Assay [7] relates to Staphylococcus aureus. The experiment in a line: Antibacterial activity against Staphylococcus aureus ATCC 9144 after 24 hrs by agar streak dilution method. Format: functional. The conditions noted are these: ATCC 9144, 24 h. An outline of the steps: (§3)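 Agar streak dilution MIC. Stock […] in dimethyl formamide. Graded quantities go into molten sterile nutrient agar, poured at 40–50 °C to 3–4 mm depth and left to solidify. Plates are streaked with about 10⁵ cfu/ml bacterial suspension and incubated 24 h at 37 °C. MIC is the lowest concentration with no visible growth.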

Assay [8] deals with Staphylococcus epidermidis. The experiment in a line: Antibacterial activity against Staphylococcus epidermidis ATCC 155 after 24 hrs by agar streak dilution method. Particulars: ATCC 155, 24 h. Format: functional. In a few lines: as §3
For assay [9], the system named is Micrococcus luteus. The assay can be described thus: Antibacterial activity against Micrococcus luteus ATCC 4698 after 24 hrs by agar streak dilution method. Format: functional. Particulars: NCTC 2665, 24 h. In a few lines:
as §3

The subject of assay [10] is Bacillus cereus. The experiment in a line: Antibacterial activity against Bacillus cereus ATCC 11778 after 24 hrs by agar streak dilution method. Format: functional. Particulars: ATCC 11778, 24 h. An outline of the steps:
as §3

Assay [11] concerns Klebsiella pneumoniae. The experiment in a line: Antibacterial activity against Klebsiella pneumoniae ATCC 11298 after 24 hrs by agar streak dilution method. Format: functional. The conditions noted are these: ATCC 11298, 24 h. In a few lines: as §3
Assay [12] deals with Pseudomonas aeruginosa. The assay can be described thus: microbe, parasite or virus in culture. The conditions noted are these: ATCC 2853, 24 h, read-out: IZ.
Assay [13] deals with Staphylococcus aureus. The assay can be described thus: microbe, parasite or virus in culture. Particulars: ATCC 9144, 24 h, read-out: IZ.
The subject of assay [14] is Staphylococcus epidermidis. The assay can be described thus: microbe, parasite or virus in culture. Particulars: ATCC 155, 24 h, read-out: IZ.
Assay [15] concerns Escherichia coli. The experiment in a line: microbe, parasite or virus in culture. The conditions noted are these: ATCC 25922, 24 h, read-out: IZ.
Assay [16] has as its system Klebsiella pneumoniae. The experiment in a line: microbe, parasite or virus in culture. Particulars: ATCC 11298, 24 h, read-out: IZ.
Assay [17] concerns Staphylococcus aureus. The experiment in a line: Antibacterial activity against Staphylococcus aureus ATCC 9144 after 24 hrs by paper disk diffusion technique. Format: functional. In a few lines: (§4)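 Paper disc diffusion. Nutrient agar autoclaved 120 °C, 30 min, then inoculated at 40–50 °C with 1 ml/100 ml of a 10⁵ cfu/ml suspension matched to McFarland standard and poured to 3–4 mm. Discs impregnated with compound in dimethyl formamide are laid on the solidified agar. Plates are held 1 h at room temperature, then 24 h at 37 °C.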

For assay [18], the system named is Staphylococcus epidermidis. The assay can be described thus: Antibacterial activity against Staphylococcus epidermidis ATCC 155 after 24 hrs by paper disk diffusion technique. Format: functional. An outline of the steps:
as §4

Assay [19] has as its system Micrococcus luteus. The experiment in a line: Antibacterial activity against Micrococcus luteus ATCC 4698 after 24 hrs by paper disk diffusion technique. Format: functional. An outline of the steps:
as §4

The test system of assay [20] is Bacillus cereus. The experiment in a line: Antibacterial activity against Bacillus cereus ATCC 11778 after 24 hrs by paper disk diffusion technique. Format: functional. An outline of the steps: as §4
Assay [21] has as its system Escherichia coli. The assay can be described thus: Antibacterial activity against Escherichia coli ATCC 25922 after 24 hrs by paper disk diffusion technique. Format: functional. An outline of the steps:
as §4

Assay [22] deals with Pseudomonas aeruginosa. The experiment in a line: Antibacterial activity against Pseudomonas aeruginosa ATCC 2853 after 24 hrs by paper disk diffusion technique. Format: functional. In a few lines: as §4
In assay [23] the test system is Klebsiella pneumoniae. The experiment in a line: Antibacterial activity against Klebsiella pneumoniae ATCC 11298 after 24 hrs by paper disk diffusion technique. Format: functional. An outline of the steps:
as §4

The subject of assay [24] is Aspergillus niger. The experiment in a line: Antifungal activity against Aspergillus niger ATCC 9029 after 48 hrs by paper disk diffusion technique. Format: functional. In a few lines: (§5)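 Fungal disc diffusion. Autoclaved (120 °C, 30 min) medium is inoculated at 40–50 °C with 1 ml/100 ml of a 10⁵ cfu/ml McFarland-matched suspension and poured to 3–4 mm. Compound-impregnated paper discs in dimethyl formamide are applied. Plates are held 1 h at room temperature, then incubated 48 h at 37 °C.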

The subject of assay [25] is Aspergillus fumigatus. The assay can be described thus: Antifungal activity against Aspergillus fumigatus ATCC 46645 after 48 hrs by paper disk diffusion technique. Format: functional. In a few lines:
as §5

The subject of assay [26] is Escherichia coli. The experiment in a line: Antibacterial activity against Escherichia coli ATCC 25922 after 24 hrs by agar streak dilution method. Particulars: ATCC 25922, 24 h. Format: functional. In a few lines:
as §3

The subject of assay [27] is Pseudomonas aeruginosa. The assay can be described thus: Antibacterial activity against Pseudomonas aeruginosa ATCC 2853 after 24 hrs by agar streak dilution method. Format: functional. Particulars: ATCC 2853, 24 h. An outline of the steps: as §3

Values after ≈ are worked out from the molar mass of the structure shown.

For the compound `CC(=O)N1CCN(c2ccc(OCC3COC(Cn4ccnc4)(c4ccc(Cl)cc4Cl)O3)cc2)CC1` (stereo not given) [KETOCONAZOLE], the zone of inhibition at 100 µg/disc was 30 mm with Aspergillus niger [1] and 29 mm in the assay on Aspergillus fumigatus [2]. Moreover, the MIC in the assay on Aspergillus niger [3] is 6.1 µg/mL (≈ 11.5 µM); with Aspergillus fumigatus [4] it was 0.23 µg/mL (≈ 0.433 µM).
Turning to `O=C(O)c1cn(C2CC2)c2cc(N3CCNCC3)c(F)cc2c1=O` [CIPROFLOXACIN], the zone of inhibition at 100 µg/disc in the assay on Micrococcus luteus [5] turned out to be 30 mm; with Bacillus cereus [6] it was 29 mm; in the assay on Pseudomonas aeruginosa [12], 33 mm; in the assay with Staphylococcus aureus [13], 29 mm; in assay [14] it was 31 mm; in the assay with Escherichia coli [15] it was 32 mm. Also, the zone of inhibition at 100 µg/disc with Klebsiella pneumoniae [16] turned out to be 33 mm. In addition, the MIC against Staphylococcus aureus [7] was 0.2 µg/mL (≈ 0.604 µM); in assay [8] it was 0.39 µg/mL (≈ 1.18 µM); in the assay on Micrococcus luteus [9], 0.1 µg/mL (≈ 0.302 µM); against Bacillus cereus [10], 0.3 µg/mL (≈ 0.905 µM); against Klebsiella pneumoniae [11], 0.1 µg/mL (≈ 0.302 µM).
As to `O=c1c2cc(Br)cc(Br)c2nc(-c2ccccc2)n1/N=C/C=C/c1ccccc1`, the “inhibition zone (IZ)” value amounted to 20 mm in the assay with Staphylococcus aureus [17]; 24 mm in assay [18]; 21 mm with Micrococcus luteus [19]; 23 mm in the assay on Bacillus cereus [20]; 25 mm in the assay with Escherichia coli [21]; 19 mm in the assay on Pseudomonas aeruginosa [22]. In addition, the “inhibition zone (IZ)” value in the assay on Klebsiella pneumoniae [23] turned out to be 25 mm; in the assay on Aspergillus niger [24], 24 mm; in the assay with Aspergillus fumigatus [25], 22 mm. The minimal inhibitory concentration (MIC) with Staphylococcus aureus [7] worked out at 23.8 µg/mL (≈ 46.7 µM); in [8], 21.4 µg/mL (≈ 42 µM); in the assay on Micrococcus luteus [9], 22.8 µg/mL (≈ 44.8 µM); against Bacillus cereus [10], 21.9 µg/mL (≈ 43 µM); in the assay with Escherichia coli [26], 20.1 µg/mL (≈ 39.5 µM); against Pseudomonas aeruginosa [27] it was 25.1 µg/mL (≈ 49.3 µM). The MIC in the assay on Klebsiella pneumoniae [11] turned out to be 19.8 µg/mL (≈ 38.9 µM); with Aspergillus niger [3], 11.8 µg/mL (≈ 23.2 µM); against Aspergillus fumigatus [4], 14.6 µg/mL (≈ 28.7 µM).
Take `COc1ccc(/C=N/n2c(-c3ccccc3)nc3c(Br)cc(Br)cc3c2=O)cc1`: the “inhibition zone (IZ)” value stood at 19 mm in the assay with Staphylococcus aureus [17]; 20 mm in assay [18]; 18 mm with Micrococcus luteus [19]; 19 mm with Bacillus cereus [20]; 19 mm in the assay on Escherichia coli [21]; 16 mm with Pseudomonas aeruginosa [22]. Moreover, the figures for the “inhibition zone (IZ)” value in the assay with Klebsiella pneumoniae [23], with Aspergillus niger [24] and in the assay on Aspergillus fumigatus [25] were 20 mm, 23 mm and 24 mm, respectively. In addition, the MIC with Staphylococcus aureus [7] amounted to 32.1 µg/mL (≈ 62.6 µM); in assay [8], 22.2 µg/mL (≈ 43.3 µM); against Micrococcus luteus [9] it was 34.2 µg/mL (≈ 66.6 µM); in the assay with Bacillus cereus [10], 31.9 µg/mL (≈ 62.2 µM); in the assay on Escherichia coli [26], 29.9 µg/mL (≈ 58.3 µM); in the assay with Pseudomonas aeruginosa [27], 36.2 µg/mL (≈ 70.5 µM). For the same compound, the MIC with Klebsiella pneumoniae [11] turned out to be 33.4 µg/mL (≈ 65.1 µM); against Aspergillus niger [3] it was 10.1 µg/mL (≈ 19.7 µM); against Aspergillus fumigatus [4], 12.3 µg/mL (≈ 24 µM).
Regarding `O=c1c2cc(Br)cc(Br)c2nc(-c2ccccc2)n1/N=C/c1ccc(Cl)cc1`, the “inhibition zone (IZ)” value is recorded as 19 mm in the assay on Staphylococcus aureus [17]; 20 mm in assay [18]; 23 mm in the assay with Micrococcus luteus [19]; 19 mm with Bacillus cereus [20]; 27 mm in the assay on Escherichia coli [21]; 26 mm in the assay on Pseudomonas aeruginosa [22]. Further, the “inhibition zone (IZ)” value worked out at 25 mm in the assay on Klebsiella pneumoniae [23], 25 mm in the assay on Aspergillus niger [24] and 22 mm in the assay on Aspergillus fumigatus [25]. The minimum inhibitory concentration (MIC) worked out at 28.4 µg/mL (≈ 54.9 µM) in the assay with Staphylococcus aureus [7]; 25.6 µg/mL (≈ 49.5 µM) in [8]; 33.8 µg/mL (≈ 65.3 µM) in the assay on Micrococcus luteus [9]; 36.1 µg/mL (≈ 69.7 µM) in the assay with Bacillus cereus [10]; 20.2 µg/mL (≈ 39 µM) against Escherichia coli [26]; 22.8 µg/mL (≈ 44 µM) in the assay with Pseudomonas aeruginosa [27]. Moreover, the MIC against Klebsiella pneumoniae [11] was found to be 21.8 µg/mL (≈ 42.1 µM); against Aspergillus niger [3], 10.2 µg/mL (≈ 19.7 µM); against Aspergillus fumigatus [4], 12.6 µg/mL (≈ 24.3 µM).

In general, MIC refers to the lowest concentration that inhibits growth of the organism.
